The values below come from ChEMBL document CHEMBL1649213, “The arabinosyltransferase EmbC is inhibited by ethambutol in Mycobacterium tuberculosis” (2009).

Holding throughout (format): functional
Test [1] relates to Mycobacterium tuberculosis. Put plainly: Antimicrobial activity against Mycobacterium tuberculosis expressing EmbC M300L mutant gene after 48 hrs by agar proportion method.
Test [2] concerns Mycobacterium tuberculosis. Nature of the test: Antimicrobial activity against Mycobacterium tuberculosis expressing EmbC D249G mutant gene after 48 hrs by agar proportion method. In a few lines:
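Agar proportion method: 10^4 CFU plated on 7H10-OADC with EMB or drug-free, and colonies counted after 4 weeks. MIC99 is the lowest concentration at which <1% of cells formed colonies.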

The subject of test [3] is Mycobacterium tuberculosis. Put plainly: Antimicrobial activity against Mycobacterium tuberculosis expressing EmbC M300V mutant gene after 48 hrs. In a few lines: (§1)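 Spot test: 20 µl exponential-phase culture spotted on 7H10 agar plus 10% OADC with EMB 0 to 128 µg/ml. Incubated at 37°C for 10 to 30 days, and growth scored against the drug-free lawn. MIC taken as the highest EMB concentration allowing growth.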

The test system of test [4] is Mycobacterium tuberculosis. Nature of the test: Antimicrobial activity against Mycobacterium tuberculosis expressing EmbC M300I mutant gene after 48 hrs by agar proportion method.
For test [5], the system named is Mycobacterium tuberculosis. Put plainly: Antimicrobial activity against Mycobacterium tuberculosis harboring Mycobacterium smegmatis embB gene after 48 hrs by agar proportion method.
Test [6] has as its system Mycobacterium tuberculosis. Put plainly: Antimicrobial activity against Mycobacterium tuberculosis harboring Mycobacterium smegmatis embB M292L mutant gene after 48 hrs by agar proportion method.
The test system of test [7] is Mycobacterium tuberculosis. Nature of the test: Antimicrobial activity against Mycobacterium tuberculosis expressing EmbC M300I mutant gene after 48 hrs. Put shortly:
as §1

Test [8] has as its system Mycobacterium tuberculosis. Put plainly: Antimicrobial activity against Mycobacterium tuberculosis expressing EmbC T270I mutant gene after 48 hrs by agar proportion method.
In test [9] the test system is Mycobacterium tuberculosis. Nature of the test: Antimicrobial activity against Mycobacterium tuberculosis harboring Mycobacterium smegmatis embB M292I mutant gene after 48 hrs by agar proportion method.
The test system of test [10] is Mycobacterium tuberculosis. Nature of the test: Ratio of MIC for Mycobacterium tuberculosis expressing wild type EmbC gene to MIC for Mycobacterium tuberculosis expressing EmbC D249G mutant gene.
In test [11] the test system is Mycobacterium tuberculosis. Nature of the test: Antimicrobial activity against Mycobacterium tuberculosis expressing EmbC T270I mutant gene after 48 hrs. Put shortly:
as §1

The test system of test [12] is Mycobacterium tuberculosis. Put plainly: Antimicrobial activity against Mycobacterium tuberculosis expressing EmbC M300V mutant gene after 48 hrs by agar proportion method.
Test [13] relates to Mycobacterium tuberculosis. Nature of the test: Antimicrobial activity against Mycobacterium tuberculosis harboring Mycobacterium smegmatis embB M292V mutant gene after 48 hrs by agar proportion method.
In test [14] the test system is Mycobacterium tuberculosis. Put plainly: Antimicrobial activity against Mycobacterium tuberculosis embA V280M gene after 48 hrs by agar proportion method.
The test system of test [15] is Mycobacterium tuberculosis. Nature of the test: Antimicrobial activity against Mycobacterium tuberculosis expressing EmbC D249G mutant gene after 48 hrs. Put shortly:
as §1

For test [16], the system named is Mycobacterium tuberculosis. Put plainly: Antimicrobial activity against Mycobacterium tuberculosis expressing EmbC M300L mutant gene after 48 hrs. In a few lines:
as §1

Converted amounts (≈) assume the structure as drawn.

In the case of `CC[C@@H](CO)NCCN[C@@H](CC)CO` [ETHAMBUTOL], the MIC90 (commonly the lowest concentration that inhibits either 90% of growth or 90% of the strains tested, depending on the study) was 0.5 µg/mL (≈ 2.45 µM) in test [1]; under 0.5 µg/mL in test [2]; 1 µg/mL (≈ 4.89 µM) in [4]; 1 µg/mL (≈ 4.89 µM) in [8]; under 0.5 µg/mL in test [12]. Further, the MIC (as a rule, the least concentration at which growth counts as inhibited) is 0.5 µg/mL (≈ 2.45 µM) in test [3]; 8 µg/mL (≈ 39.2 µM) in test [5]; 8 µg/mL (≈ 39.2 µM) in test [6]; under 3 µg/mL in test [7]; 3 µg/mL (≈ 14.7 µM) in test [9]; 4 µg/mL (≈ 19.6 µM) in test [11]. Besides, the minimum inhibitory concentration (MIC) stood at 3 µg/mL (≈ 14.7 µM) in [13], 4 µg/mL (≈ 19.6 µM) in [14], 0.5 µg/mL (≈ 2.45 µM) in [15] and 0.5 µg/mL (≈ 2.45 µM) in test [16]. For the same compound, the Ratio in [10] is given as 6.
